In brackets after ≈: the same amount, converted by molar mass. Activity calls are given as the source filed them. The rule behind the calls is not given here.

MIC data for eleven molecules are collected here from ChEMBL document CHEMBL4814057, “4-4-(Anilinomethyl)-3-[4-(trifluoromethyl)phenyl]-1H-pyrazol-1-ylbenzoic acid derivatives as potent anti-gram-positive bacterial agents” (Eur J Med Chem, 2021).

In one experiment the test system is Bacillus subtilis. The experiment in a line: Antimicrobial activity against Bacillus subtilis ATCC 6623 assessed as bacterial growth inhibitions by CLSI protocol based microdilution method. The class given is functional. In outline:
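Broth microdilution starting at 50 µg/ml with 2-fold serial dilutions; run in triplicate.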
For orientation: In broth dilution the organism is exposed to a series of concentrations in liquid medium.

The subject of experiment [1] is Staphylococcus aureus. The experiment in a line: Antimicrobial activity against methicillin-resistant Staphylococcus aureus ATCC 33591 assessed as bacterial growth inhibitions by CLSI protocol based microdilution method. It counts as functional.
Experiment [2] deals with Staphylococcus aureus. Description: Antimicrobial activity against antibiotic-resistant Staphylococcus aureus BM-2312 assessed as bacterial growth inhibitions by CLSI protocol based microdilution method. The class given is functional.
For experiment [3], the system named is Staphylococcus aureus. The experiment in a line: Antimicrobial activity against methicillin-resistant Staphylococcus aureus ATCC 33592 assessed as bacterial growth inhibitions by CLSI protocol based microdilution method. It counts as functional.
Experiment [4] relates to Staphylococcus aureus. Description: Antimicrobial activity against methicillin-resistant Staphylococcus aureus ATCC 700699 assessed as bacterial growth inhibitions by CLSI protocol based microdilution method. The class given is functional.
Experiment [5] concerns Staphylococcus aureus. The experiment in a line: Antimicrobial activity against methicillin-susceptible Staphylococcus aureus ATCC 25923 assessed as bacterial growth inhibitions by CLSI protocol based microdilution method. It counts as functional.
The test system of a further experiment is Enterococcus faecium. Description: Antimicrobial activity against vancomycin-resistant Enterococcus faecium ATCC 700221 assessed as bacterial growth inhibitions by CLSI protocol based microdilution method. The class given is functional.
The subject of experiment [6] is Staphylococcus epidermidis. Description: Antimicrobial activity against methicillin-resistant Staphylococcus epidermidis ATCC 700296 assessed as bacterial growth inhibitions by CLSI protocol based microdilution method. It counts as functional.
In a further experiment the test system is Enterococcus faecalis. Description: Antimicrobial activity against vancomycin-susceptible Enterococcus faecalis ATCC 29212 assessed as bacterial growth inhibitions by CLSI protocol based microdilution method.

In general, MIC refers to the least concentration at which growth counts as inhibited. Take `O=C(O)c1ccc(-n2cc(CNc3cccc(Cl)c3F)c(-c3ccc(C(F)(F)F)cc3)n2)cc1`: the MIC with Bacillus subtilis stood at 0.78 µg/mL (≈ 1.59 µM); in the experiment on Staphylococcus aureus [1] it was 1.56 µg/mL (≈ 3.18 µM); in the experiment with Staphylococcus aureus [2] it was 0.78 µg/mL (≈ 1.59 µM); with Staphylococcus aureus [3], 1.56 µg/mL (≈ 3.18 µM); in the experiment with Staphylococcus aureus [4] it was 3.12 µg/mL (≈ 6.37 µM); in the experiment with Staphylococcus aureus [5], 1.56 µg/mL (≈ 3.18 µM). Also, in the experiment on Enterococcus faecium, the MIC was 0.78 µg/mL (≈ 1.59 µM).

Take `O=C(O)c1ccc(-n2cc(CNc3ccc(Br)c(C(F)(F)F)c3)c(-c3ccc(C(F)(F)F)cc3)n2)cc1`: the MIC in the experiment with Bacillus subtilis was 3.12 µg/mL (≈ 5.34 µM); in [6] it was 12.5 µg/mL (≈ 21.4 µM); in the experiment with Staphylococcus aureus [1] it was 0.78 µg/mL (≈ 1.33 µM); with Staphylococcus aureus [2] it was 3.12 µg/mL (≈ 5.34 µM); in the experiment with Staphylococcus aureus [3], 3.12 µg/mL (≈ 5.34 µM); with Staphylococcus aureus [4], 3.12 µg/mL (≈ 5.34 µM). Besides, the MIC is 3.12 µg/mL (≈ 5.34 µM) in the experiment on Staphylococcus aureus [5] and 0.78 µg/mL (≈ 1.33 µM) with Enterococcus faecium.

Regarding `O=C(O)c1ccc(-n2cc(CNc3ccc(Cl)cc3)c(-c3ccc(C(F)(F)F)cc3)n2)cc1`, the minimal inhibitory concentration (MIC) stood at 0.78 µg/mL (≈ 1.65 µM) in the experiment with Bacillus subtilis; 6.25 µg/mL (≈ 13.2 µM) in the experiment with Enterococcus faecalis; 3.12 µg/mL (≈ 6.61 µM) in experiment [6]; 1.56 µg/mL (≈ 3.31 µM) in the experiment on Staphylococcus aureus [1]; 1.56 µg/mL (≈ 3.31 µM) in the experiment with Staphylococcus aureus [2]; 1.56 µg/mL (≈ 3.31 µM) in the experiment with Staphylococcus aureus [3]. Further, the MIC in the experiment on Staphylococcus aureus [4], with Staphylococcus aureus [5] and with Enterococcus faecium was 1.56 µg/mL (≈ 3.31 µM) throughout.

Take `O=C(O)c1ccc(-n2cc(CNc3ccc(Cl)c(Cl)c3)c(-c3ccc(C(F)(F)F)cc3)n2)cc1`: the MIC with Bacillus subtilis was found to be 0.78 µg/mL (≈ 1.54 µM); in the experiment with Staphylococcus aureus [1], 0.78 µg/mL (≈ 1.54 µM); in the experiment on Staphylococcus aureus [2], 0.78 µg/mL (≈ 1.54 µM); with Staphylococcus aureus [3] it was 0.78 µg/mL (≈ 1.54 µM); in the experiment on Staphylococcus aureus [4], 1.56 µg/mL (≈ 3.08 µM); in the experiment on Staphylococcus aureus [5], 0.78 µg/mL (≈ 1.54 µM). The MIC in the experiment with Enterococcus faecium worked out at 0.78 µg/mL (≈ 1.54 µM).

Take `O=C(O)c1ccc(-n2cc(CNc3cc(F)c(C(F)(F)F)c(F)c3)c(-c3ccc(C(F)(F)F)cc3)n2)cc1`: the MIC worked out at 0.78 µg/mL (≈ 1.44 µM) in the experiment on Bacillus subtilis; 12.5 µg/mL (≈ 23.1 µM) in the experiment with Enterococcus faecalis; 3.12 µg/mL (≈ 5.76 µM) in experiment [6]; 1.56 µg/mL (≈ 2.88 µM) in the experiment with Staphylococcus aureus [1]; 1.56 µg/mL (≈ 2.88 µM) in the experiment with Staphylococcus aureus [2]; 1.56 µg/mL (≈ 2.88 µM) in the experiment on Staphylococcus aureus [3]. For the same molecule, the MIC in the experiment on Staphylococcus aureus [4] was determined as 1.56 µg/mL (≈ 2.88 µM); in the experiment on Staphylococcus aureus [5] it was 1.56 µg/mL (≈ 2.88 µM); in the experiment with Enterococcus faecium, 6.25 µg/mL (≈ 11.5 µM).

Regarding `O=C(O)c1ccc(-n2cc(CNc3ccc(C(=O)O)c(C(F)(F)F)c3)c(-c3ccc(C(F)(F)F)cc3)n2)cc1`, the MIC entry with Bacillus subtilis, in the experiment on Enterococcus faecalis, in the experiment with Staphylococcus aureus [1], in the experiment on Staphylococcus aureus [3], with Staphylococcus aureus [4] and in the experiment with Enterococcus faecium was “inactive” throughout. Further, the MIC (in experiment [6]; in the experiment with Staphylococcus aureus [2]; in the experiment on Staphylococcus aureus [5]) was 50 µg/mL (≈ 91 µM) each time.

`O=C(O)c1ccc(-n2cc(CNc3cccc(F)c3)c(-c3ccc(C(F)(F)F)cc3)n2)cc1`: the minimum inhibitory concentration (MIC) with Bacillus subtilis is 1.56 µg/mL (≈ 3.43 µM); in the experiment with Enterococcus faecalis it was 25 µg/mL (≈ 54.9 µM); in [6] it was 6.25 µg/mL (≈ 13.7 µM); in the experiment with Staphylococcus aureus [1], 3.12 µg/mL (≈ 6.85 µM); in the experiment on Staphylococcus aureus [2], 3.12 µg/mL (≈ 6.85 µM); in the experiment with Staphylococcus aureus [3], 3.12 µg/mL (≈ 6.85 µM). Further, the MIC with Staphylococcus aureus [4] worked out at 3.12 µg/mL (≈ 6.85 µM); in the experiment with Staphylococcus aureus [5] it was 3.12 µg/mL (≈ 6.85 µM); in the experiment with Enterococcus faecium, 6.25 µg/mL (≈ 13.7 µM).

Turning to `O=C(O)c1ccc(-n2cc(CNc3ccc(Br)cc3)c(-c3ccc(C(F)(F)F)cc3)n2)cc1`, the MIC came out at 0.78 µg/mL (≈ 1.51 µM) in the experiment with Bacillus subtilis; 6.25 µg/mL (≈ 12.1 µM) with Enterococcus faecalis; 3.12 µg/mL (≈ 6.04 µM) in experiment [6]; 0.78 µg/mL (≈ 1.51 µM) in the experiment on Staphylococcus aureus [1]; 0.78 µg/mL (≈ 1.51 µM) in the experiment on Staphylococcus aureus [2]; 1.56 µg/mL (≈ 3.02 µM) in the experiment with Staphylococcus aureus [3]. Besides, the MIC with Staphylococcus aureus [4], in the experiment with Staphylococcus aureus [5] and in the experiment with Enterococcus faecium was 0.78 µg/mL (≈ 1.51 µM) each time.

`O=C(O)c1ccc(-n2cc(CNc3cc(Br)cc(C(F)(F)F)c3)c(-c3ccc(C(F)(F)F)cc3)n2)cc1`: the MIC stood at 0.78 µg/mL (≈ 1.33 µM) with Bacillus subtilis; 0.78 µg/mL (≈ 1.33 µM) in the experiment with Enterococcus faecalis; 1.56 µg/mL (≈ 2.67 µM) in experiment [6]; 3.12 µg/mL (≈ 5.34 µM) in the experiment on Staphylococcus aureus [1]; 0.78 µg/mL (≈ 1.33 µM) in the experiment on Staphylococcus aureus [2]; 0.78 µg/mL (≈ 1.33 µM) with Staphylococcus aureus [3]. Moreover, the minimal inhibitory concentration (MIC) in the experiment with Staphylococcus aureus [4], in the experiment on Staphylococcus aureus [5] and with Enterococcus faecium was 0.78 µg/mL (≈ 1.33 µM) in each case.

`Cc1ccc(NCc2cn(-c3ccc(C(=O)O)cc3)nc2-c2ccc(C(F)(F)F)cc2)cc1Cl`: the MIC in the experiment with Bacillus subtilis came out at 0.78 µg/mL (≈ 1.61 µM); in the experiment with Enterococcus faecalis, 3.12 µg/mL (≈ 6.42 µM); in experiment [6], 1.56 µg/mL (≈ 3.21 µM); in the experiment on Staphylococcus aureus [1], 0.78 µg/mL (≈ 1.61 µM); with Staphylococcus aureus [2] it was 0.78 µg/mL (≈ 1.61 µM); in the experiment with Staphylococcus aureus [3], 0.78 µg/mL (≈ 1.61 µM). For the same molecule, the MIC with Staphylococcus aureus [4], with Staphylococcus aureus [5] and with Enterococcus faecium was 0.78 µg/mL (≈ 1.61 µM) each time.

Turning to `O=C(O)c1ccc(-n2cc(CNc3ccc(N4CCOCC4)c(C(F)(F)F)c3)c(-c3ccc(C(F)(F)F)cc3)n2)cc1`, the MIC with Bacillus subtilis amounted to 0.78 µg/mL (≈ 1.32 µM); with Enterococcus faecalis, 1.56 µg/mL (≈ 2.64 µM); in [6], 1.56 µg/mL (≈ 2.64 µM); in the experiment with Staphylococcus aureus [1], 0.78 µg/mL (≈ 1.32 µM); in the experiment with Staphylococcus aureus [2] it was 1.56 µg/mL (≈ 2.64 µM); in the experiment on Staphylococcus aureus [3], 0.78 µg/mL (≈ 1.32 µM). Also, the MIC in the experiment with Staphylococcus aureus [4], with Staphylococcus aureus [5] and in the experiment on Enterococcus faecium was 0.78 µg/mL (≈ 1.32 µM) throughout.
